Laboratory results: ChEMBL document CHEMBL1177688, “Synthesis of novel pyrazolic analogues of chalcones and their 3-aryl-4-(3-aryl-4,5-dihydro-1H-pyrazol-5-yl)-1-phenyl-1H-pyrazole derivatives as potential antitumor agents” (2010)

How the values were obtained:
Type in all cases: functional
[1] = system: LOX IMVI; experiment: Antiproliferative activity against human LOXIMVI cells after 48 hrs by SRB assay; conditions: read-out: LC50 (the source's name)
Summary of the method: (§1)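 NCI 60-cell-line human tumour panel, secondary five-dose screen. Compounds tested at 100, 10, 1.0, 0.1 and 0.01 µM with 48 h continuous exposure. Cell growth was estimated by sulforhodamine B protein staining. GI50 is the concentration giving a 50% reduction in net protein increase relative to untreated control cells over the incubation. TGI and LC50 were also derived.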

[2] = system: MDA-MB-231; experiment: Antiproliferative activity against human MDA-MB-231 cells after 48 hrs by SRB assay; conditions: MDA-MB-231, 48 h
Summary of the method: (§2)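 NCI 60-cell human tumour line panel. Continuous 48 h drug exposure at five concentrations (100, 10, 1.0, 0.1, 0.01 µM). Cell growth estimated by sulforhodamine B protein staining. GI50 = concentration giving 50% reduction in net protein increase versus control cells over the incubation. LC50 = molar concentration killing 50% of cells.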

[3] = system: CAKI-1; experiment: Antiproliferative activity against human Caki1 cells after 48 hrs by SRB assay; conditions: CAKI-1, 48 h; summary of the method: as §2
[4] = system: NCI-H23; experiment: Antiproliferative activity against human NCI-H23 cells after 48 hrs by SRB assay; conditions: NCI-H23, 48 h; summary of the method: as §2
[5] = system: ACHN; experiment: Antiproliferative activity against human ACHN cells after 48 hrs by SRB assay; summary of the method: as §2
[6] = system: COLO 205; experiment: Antiproliferative activity against human COLO205 cells after 48 hrs by SRB assay; conditions: COLO 205, 48 h; summary of the method: as §2
[7] = system: NCI-H226; experiment: Antiproliferative activity against human NCI-H226 cells after 48 hrs by SRB assay; conditions: NCI-H226, 48 h; summary of the method: as §1
[8] = system: SK-MEL-28; experiment: Antiproliferative activity against human SK-MEL-28 cells after 48 hrs by SRB assay; conditions: SK-MEL-28, 48 h, read-out: LC50 (the source's name); summary of the method: as §1
[9] = system: T47D; experiment: Antiproliferative activity against human T47D cells after 48 hrs by SRB assay; summary of the method: as §2
[10] = system: A549; experiment: Antiproliferative activity against human A549 cells after 48 hrs by SRB assay; conditions: A549, 48 h, read-out: LC50 (the source's name); summary of the method: as §1
[11] = system: NCI/ADR-RES; experiment: Antiproliferative activity against human NCI/ADR-RES cells after 48 hrs by SRB assay; summary of the method: as §2
[12] = system: SK-MEL-5; experiment: Antiproliferative activity against human SK-MEL-5 cells after 48 hrs by SRB assay; conditions: SK-MEL-5, 48 h; summary of the method: as §2
[13] = system: NCI-H522; experiment: Antiproliferative activity against human NCI-H522 cells after 48 hrs by SRB assay; conditions: NCI-H522, 48 h; summary of the method: as §1
[14] = Antiproliferative activity against human […] cells after 48 hrs by SRB assay; summary of the method: as §1
[15] = system: MDA-MB-468; experiment: Antiproliferative activity against human MDA-MB-468 cells after 48 hrs by SRB assay; conditions: MDA-MB-468, 48 h; summary of the method: as §1
[16] = system: BT-549; experiment: Antiproliferative activity against human BT549 cells after 48 hrs by SRB assay; conditions: BT-549, 48 h; summary of the method: as §1
[17] = system: NCI-H460; experiment: Antiproliferative activity against human NCI-H460 cells after 48 hrs by SRB assay; conditions: NCI-H460, 48 h, read-out: LC50 (the source's name); summary of the method: as §1
[18] = system: HT-29; experiment: Antiproliferative activity against human HT-29 cells after 48 hrs by SRB assay; conditions: HT-29, 48 h, read-out: LC50 (the source's name); summary of the method: as §1
[19] = system: UO-31; experiment: Antiproliferative activity against human UO31 cells after 48 hrs by SRB assay; conditions: UO-31, 48 h; summary of the method: as §1
[20] = system: SNB-75; experiment: Antiproliferative activity against human SNB75 cells after 48 hrs by SRB assay; conditions: SNB-75, 48 h; summary of the method: as §1
[21] = system: RXF 393; experiment: Antiproliferative activity against human RXF393 cells after 48 hrs by SRB assay; conditions: RXF 393, 48 h; summary of the method: as §2
[22] = system: SK-MEL-2; experiment: Antiproliferative activity against human SK-MEL-2 cells after 48 hrs by SRB assay; conditions: SK-MEL-2, 48 h; summary of the method: as §1
[23] = system: HCC 2998; experiment: Antiproliferative activity against human HCC2998 cells after 48 hrs by SRB assay; conditions: HCC 2998, 48 h; summary of the method: as §1
[24] = system: HOP-92; experiment: Antiproliferative activity against human HOP92 cells after 48 hrs by SRB assay; conditions: HOP-92, 48 h, read-out: LC50 (the source's name); summary of the method: as §1
[25] = system: HCT-15; experiment: Antiproliferative activity against human HCT15 cells after 48 hrs by SRB assay; conditions: HCT-15, 48 h, read-out: LC50 (the source's name); summary of the method: as §1
[26] = system: M14; experiment: Antiproliferative activity against human M14 cells after 48 hrs by SRB assay; conditions: M14, 48 h, read-out: LC50 (the source's name); summary of the method: as §1
[27] = system: U-251; experiment: Antiproliferative activity against human U251 cells after 48 hrs by SRB assay; conditions: U-251, 48 h; summary of the method: as §2
[28] = system: TK-10; experiment: Antiproliferative activity against human TK10 cells after 48 hrs by SRB assay; conditions: TK-10, 48 h; summary of the method: as §1
[29] = system: OVCAR-5; experiment: Antiproliferative activity against human OVCAR5 cells after 48 hrs by SRB assay; conditions: OVCAR-5, 48 h; summary of the method: as §1
[30] = system: SF-268; experiment: Antiproliferative activity against human SF268 cells after 48 hrs by SRB assay; conditions: SF-268, 48 h; summary of the method: as §1
[31] = system: SR; experiment: Antiproliferative activity against human SR cells after 48 hrs by SRB assay; summary of the method: as §1
[32] = system: KM12; experiment: Antiproliferative activity against human KM12 cells after 48 hrs by SRB assay; conditions: KM12, 48 h, read-out: LC50 (the source's name); summary of the method: as §1
[33] = system: DU-145; experiment: Antiproliferative activity against human DU145 cells after 48 hrs by SRB assay; conditions: DU-145, 48 h, read-out: LC50 (the source's name); summary of the method: as §1
[34] = system: SNB-19; experiment: Antiproliferative activity against human SNB19 cells after 48 hrs by SRB assay; conditions: SNB-19, 48 h; summary of the method: as §1
[35] = system: Malme-3M; experiment: Antiproliferative activity against human MALME-3M cells after 48 hrs by SRB assay; summary of the method: as §1
[36] = system: SF-295; experiment: Antiproliferative activity against human SF295 cells after 48 hrs by SRB assay; conditions: SF-295, 48 h; summary of the method: as §1
[37] = system: SK-OV-3; experiment: Antiproliferative activity against human SKOV3 cells after 48 hrs by SRB assay; conditions: SK-OV-3, 48 h; summary of the method: as §1
[38] = system: UACC-257; experiment: Antiproliferative activity against human UACC257 cells after 48 hrs by SRB assay; conditions: UACC-257, 48 h; summary of the method: as §1
[39] = read-out: LC50 (the source's name)

O=C(/C=C/c1cn(-c2ccccc2)nc1-c1ccc([N+](=O)[O-])cc1)c1ccc(Cl)cc1
CC50 [1]: > 100 µM
GI50 [2]: 2.45 µM
CC50 [2, 39]: > 100 µM
GI50 [3]: 4.56 µM
CC50 [3, 39]: > 100 µM
GI50 [4]: 4.99 µM
CC50 [4, 39]: > 100 µM
GI50 [5]: 4.27 µM
CC50 [5, 39]: > 100 µM
GI50 [6]: 2.09 µM
GI50 [7]: 3.77 µM
CC50 [7, 39]: > 100 µM
CC50 [8]: > 100 µM
GI50 [9]: 1.12 µM
CC50 [9, 39]: > 100 µM
CC50 [10]: > 100 µM
GI50 [11]: 4.64 µM
CC50 [11, 39]: > 100 µM
GI50 [12]: > 100 µM
CC50 [12, 39]: > 100 µM
GI50 [13]: 6.41 µM
LC50 (concentration killing 50% of tumour cells) [13]: > 100 µM
GI50 [14]: 1.86 µM
LC50 (50% lethal concentration) [14]: > 100 µM
GI50 [15]: 2.91 µM
CC50 [15, 39]: > 100 µM
GI50 [16]: 2.25 µM
CC50 [16, 39]: > 100 µM
CC50 [17]: > 100 µM
CC50 [18]: > 100 µM
GI50 [19]: 0.1 µM
CC50 [19, 39]: > 100 µM
GI50 [20]: 1.55 µM
LC50 (50% lethal concentration) [20]: 24 µM
GI50 [21]: 2.08 µM
CC50 [21, 39]: 9.87 µM
GI50 [22]: 6.99 µM
CC50 [22, 39]: 57.9 µM
GI50 [23]: > 100 µM
CC50 [23, 39]: > 100 µM
CC50 [24]: > 100 µM
CC50 [25]: > 100 µM
CC50 [26]: > 100 µM
GI50 [27]: 2.09 µM
CC50 [27, 39]: > 100 µM
GI50 [28]: 3.12 µM
CC50 [28, 39]: > 100 µM
GI50 [29]: > 100 µM
CC50 [29, 39]: > 100 µM
GI50 [30]: 3.12 µM
LC50 [30]: > 100 µM
GI50 [31]: 2.76 µM
LC50 (50% net cell kill) [31]: > 100 µM
CC50 [32]: > 100 µM
CC50 [33]: > 100 µM
GI50 [34]: 4.9 µM
CC50 [34, 39]: > 100 µM
GI50 [35]: 2.44 µM
CC50 [35, 39]: > 100 µM
GI50 [36]: 2.32 µM
CC50 [36, 39]: 74.1 µM
GI50 [37]: 12.5 µM
CC50 [37, 39]: > 100 µM
GI50 [38]: > 100 µM
LC50 (concentration killing 50% of cells) [38]: > 100 µM
